Rows were chosen to be rich in hits. Some 2.9% of all compounds tested hit in one or more screens of this group.
TRPC4 act = TRPC4 (mouse) channel activation; Q9QUQ5; HEK293 TRPC4beta/mu-opioid, Fluo4 calcium fluorescence; hits give high values; B-score at 10 µM; 0.49% of 310,000 active;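 active = B-score above 5 SD of library B-scores, and initial fluorescence ratio not above library mean plus 5 SD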;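 also: positive B-score marks a calcium rise read as TRPC4 activation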
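Assay system: HEK293 cells stably co-expressing mouse TRPC4beta and mu-opioid receptor / Timing: Fluo4 dye loading 45 min at room temperature, 110 s recording / Signal: Fluo4 calcium-sensitive dye fluorescence, kinetic, 1 Hz baseline / Read-out: integrated baseline-normalised fluorescence ratio, converted to per-well B score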
TRPC4 inh = inhibitors of mouse TRPC4 channel | Q9QUQ5 | HEK293 TRPC4beta/mu-opioid, DAMGO-evoked Fluo4 calcium flux; hits give low values | B-score at 10 µM | 0.39% of 300,000 active | AID 2247;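 active = B-score over 3 SD under the library average, no early fluorescence shift, positive overall ratio signal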
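Assay system: Stable TRPC4beta/mu-opioid receptor HEK293 cells | Reagent: DAMGO in two steps, submaximal then maximal | Compound dosing: Single concentration per test compound | Signal: Fluo4 Ca2+ flux fluorescence | Evaluation: Per-well B score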
TRPC6 act = activates the mouse TRPC6 cation channel. 0.13% of 310,000 active. AID 2550. Q61143. HEK293-TRPC6 membrane potential dye fluorescence; hits give high values. B-score at 10 µM;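 active = B-score of the integrated fluorescence ratio above library mean plus 3 SD, and starting fluorescence ratio within library mean plus 5 SD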;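 also: higher score means more depolarization so channel activation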
Target sequence (Q61143 whole entry, looked up): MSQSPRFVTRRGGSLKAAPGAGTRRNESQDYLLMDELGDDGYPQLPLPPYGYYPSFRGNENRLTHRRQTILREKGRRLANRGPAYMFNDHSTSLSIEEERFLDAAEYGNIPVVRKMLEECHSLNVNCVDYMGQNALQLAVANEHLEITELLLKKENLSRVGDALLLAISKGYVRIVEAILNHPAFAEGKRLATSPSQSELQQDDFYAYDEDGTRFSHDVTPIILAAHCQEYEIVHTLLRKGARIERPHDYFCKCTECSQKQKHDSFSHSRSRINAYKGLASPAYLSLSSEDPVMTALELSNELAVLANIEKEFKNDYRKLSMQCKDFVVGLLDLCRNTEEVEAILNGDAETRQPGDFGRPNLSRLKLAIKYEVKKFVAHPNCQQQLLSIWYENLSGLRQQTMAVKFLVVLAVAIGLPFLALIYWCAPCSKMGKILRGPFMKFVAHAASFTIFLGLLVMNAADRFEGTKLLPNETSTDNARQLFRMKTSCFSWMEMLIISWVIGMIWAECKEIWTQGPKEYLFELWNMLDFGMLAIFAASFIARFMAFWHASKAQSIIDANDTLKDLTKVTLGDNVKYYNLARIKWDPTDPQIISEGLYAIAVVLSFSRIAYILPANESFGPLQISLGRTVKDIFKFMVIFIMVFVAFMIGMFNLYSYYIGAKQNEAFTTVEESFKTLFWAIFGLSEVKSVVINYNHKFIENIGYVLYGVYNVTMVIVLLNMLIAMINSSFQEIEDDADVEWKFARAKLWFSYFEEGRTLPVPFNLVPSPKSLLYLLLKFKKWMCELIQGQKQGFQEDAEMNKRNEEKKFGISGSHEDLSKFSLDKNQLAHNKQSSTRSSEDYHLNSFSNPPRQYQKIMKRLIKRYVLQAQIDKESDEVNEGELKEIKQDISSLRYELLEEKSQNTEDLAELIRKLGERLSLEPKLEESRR
Kir21 inh = inhibitors of mouse Kir2.1 inward-rectifier potassium channel | 0.85% of 310,000 active | B-score at 10 µM | HEK293-Kir2.1, FluxOR thallium flux fluorescence; hits give low values | P35561 | AID 1672;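 active = fluorescence ratio B-score at or below minus 3 SD of library scores, with starting-brightness B-score within 2 SD, cut at about -4.2 in these data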;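 also: channel flux triggered by added potassium and thallium sulfate stimulus; B-score of peak minus minimum fluorescence over baseline after thallium stimulus; more negative B-score means stronger Kir2.1 block with less thallium influx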
TRPC4 PAM = allosteric potentiators of mouse TRPC4 channel; HEK293 TRPC4beta/mu-opioid, DAMGO EC20, Fluo-4 Ca2+ flux; hits give high values; B-score at 10 µM; 0.42% of 310,000 active; AID 2227;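 active = B-score of calcium response area above 5 SD of library B-scores, with initial fluorescence ratio within 5 SD of library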;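 also: B-score of integrated fluorescence ratio over time as area under calcium response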
TRPC6 inh = mouse TRPC6 channel inhibition; HEK293-TRPC6, membrane potential dye, ACh-evoked depolarization; hits give low values; B-score at 10 µM; 1.1% of 310,000 active; AID 2553;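 active = B-score under library mean minus 3 SD, initial fluorescence not abnormally high, positive integrated signal ratio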;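 also: B-score derived from integrated fluorescence ratio over the kinetic read; more negative B-score means stronger inhibition of depolarization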
HEK293 TRPC6 ctr = checks TRPC6 modulator effects in parental HEK293 cells; shares compounds with TRPC6 inh; 51% of 2,400 active; membrane potential dye fluorescence; membrane potential signal change, % at 10 µM;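 active = membrane potential signal moves up or down beyond 5 SD from buffer-only wells, on both duplicate plates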
HEK293 MPD ctr 2 = second counter-screen for TRPC6 modulators: effect in parental HEK293 cells; shares compounds with TRPC6 inh; membrane potential dye fluorescence; after compound, maximal acetylcholine stimulation; inhibition, % at 10 µM; 14% of 2,400 active;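 active = membrane potential signal drops by more than 5 SD from the mean control signal, in both duplicate plates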;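 also: plate controls were acetylcholine ECmax control wells for no effect and buffer only wells for full effect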
TRPC4/MOR mod = tests whether TRPC6 modulators also affect mouse TRPC4; shares compounds with TRPC6 inh; HEK293 TRPC4/mu-opioid, membrane potential fluorescence; percent change from control (negative = decrease, positive = increase), % at 10 µM; 69% of 2,400 active; AID 488927;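 active = membrane potential signal moved up or down beyond 5 SD of buffer control wells, in both duplicate plates, actives on both sides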;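 also: plate controls were assay buffer wells for no effect and DAMGO maximal-effect wells for full effect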
TRPC4/MOR inh 2 = second selectivity test of TRPC6 modulators against mouse TRPC4. shares compounds with TRPC6 inh. HEK293 TRPC4/mu-opioid, membrane potential dye fluorescence; stimulated with maximal-effect DAMGO. inhibition, % at 10 µM. 55% of 2,400 active;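 active = drop in membrane potential signal beyond 5 SD of the control wells in both duplicate plates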;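 also: TRPC4 counter screen for TRPC6 hits run under conditions tuned for TRPC6 not TRPC4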
TRPC6 inh conf = mouse TRPC6 inhibitor confirmation; HEK293-TRPC6, membrane potential dye, ACh-evoked depolarization; 43% of 3,300 active; shares compounds with TRPC6 inh; inhibition, % at 10 µM; AID 488960;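 active = fluorescence ratio falls more than 5 SD below the full-stimulation control mean, in both duplicate runs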;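 also: integrated fluorescence ratio of peak minus minimum over baseline after agonist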
TRPC6 act conf = mouse TRPC6 activator confirmation; HEK293-TRPC6 membrane potential dye fluorescence, FDSS; shares compounds with TRPC6 inh; 11% of 2,800 active; activation, % at 10 µM; AID 488961;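 active = ratio signal rise beyond 5 SD above unstimulated control wells' mean, seen in both duplicate runs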;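 also: plate controls were buffer EC0 wells for no effect and acetylcholine ECmax response for full effect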
An asterisk follows results filed as active; i = inactive; x = no result shown.

SMILES	TRPC4 act	TRPC4 inh	TRPC6 act	Kir21 inh	TRPC4 PAM	TRPC6 inh	HEK293 TRPC6 ctr	HEK293 MPD ctr 2	TRPC4/MOR mod	TRPC4/MOR inh 2	TRPC6 inh conf	TRPC6 act conf
Fc1cccc(NCc2cn3ccccc3n2)c1	i	i	i	0.03	i	-5.5*	i	i	i	i	i	i
Cc1cc(=O)n2c3ccccc3n(CC(O)CN3CCN(Cc4ccccc4)CC3)c2c1C#N (stereo unspecified)	i	i	i	-1.3	i	-9.5*	-157%*	i	-36%*	65%*	i	i
COC(=O)c1ccc(OC)c(CN2CCCN(Cc3ccc(F)cc3)S2(=O)=O)c1	i	i	i	-3	i	i	x	x	x	x	x	x
CC(=O)c1ccc(OCC(O)CN2CCc3ccccc3C2)cc1 (stereo unspecified)	i	i	i	-0.15	i	i	x	x	x	x	x	x
O=C(CSCC(=O)N1CCCc2ccccc21)Nc1nc(-c2ccccc2)cs1	i	i	i	0.3	i	i	x	x	x	x	x	x
CCC(C)(C)c1ccc(OCCCC[n+]2ccc(C)cc2)c(C(C)(C)CC)c1	i	i	i	-4.9*	i	-6.2*	i	i	-14%*	i	i	i
CCC(C(=O)NC1CCCCC1)n1c(SCc2cccc(F)c2)nc2ccncc21 (stereo unspecified)	i	i	i	1.1	i	-5.1*	i	i	i	i	i	i
O=C(COc1cccc([N+](=O)[O-])c1)NN1C(=O)c2ccccc2C1=O	i	i	i	0.52	i	i	x	x	x	x	x	x
c1ccc(C[C@H]2CNCCN2CCCCC2CCCCC2)cc1	i	i	i	-3.3	i	-6*	i	i	i	48%*	i	i
CCCCCCCC(=O)NC1=NC(=O)C(C)(C)S1	i	i	i	0	i	i	x	x	x	x	x	x
O=C(Nc1ccc(F)c(Cl)c1)C1CC(=O)N(Cc2ccccc2)C1 (stereo unspecified)	i	i	i	0.01	i	-6.1*	i	i	-8.5%*	i	i	i
CC(C)(C)C(=O)NCCCc1nc2ccccc2n1CCCOc1ccc(Cl)cc1	i	i	i	-2.5	i	i	x	x	x	x	x	x
CCOC(CNC(=O)CN1C(=O)COc2ccc(S(=O)(=O)N3CCOCC3)cc21)OCC	i	i	i	0.51	i	-5.2*	i	i	i	i	i	i
Cc1ccc2nc3c(c(Nc4cccc(O)c4)c2c1)CCC3	i	i	i	-0.9	i	i	x	x	x	x	x	x
CC1CN(C(=O)c2ccc(NS(=O)(=O)c3cccc(Cl)c3)cc2)CC(C)O1 (stereo unspecified)	i	i	i	0.68	i	i	x	x	x	x	x	x
COc1ccc(C)cc1NS(=O)(=O)c1cc(C)ccc1C	i	i	i	0.73	i	i	x	x	x	x	x	x
Cc1cccc(NC2=C(NCCO)C(=O)c3ccccc3C2=O)c1	i	i	i	-0.04	i	-11*	-252%*	i	-50%*	66%*	52%*	i
CCOC(=O)c1[nH]ncc1CN1CCC(Cc2ccccc2)(C(=O)OCC)CC1	i	i	i	-1	i	i	x	x	x	x	x	x
C[n+]1ccc(/C=C/c2ccccc2O)c2ccccc21	i	i	i	0.24	i	-5.7*	-81%*	i	-16%*	i	42%*	i
C#CCn1cc(/C=N/Nc2nc3ccccc3[nH]2)c2ccccc21	i	i	i	-6.4*	i	-7.8*	-190%*	80%*	-40%*	91%*	74%*	i
Cc1cccc(N2C(=O)C3C4CC(=O)C(c5ccccc54)C3C2=O)c1C (stereo unspecified)	i	i	i	0.86	i	i	x	x	x	x	x	x
Cc1cc(C)c2oc(-c3cccc(N)c3)nc2c1	i	i	i	2	i	i	x	x	x	x	x	x
CNC(=O)c1ccc(Nc2nnc(C)c3ccccc23)cc1	i	i	i	-0.74	i	-5.5*	-99%*	i	i	i	i	i
Cc1cccn2c(=O)c3cc(C(=O)NCc4cccnc4)c(=N)n(C(C)C)c3nc12	i	i	i	-1.8	i	-6.2*	i	i	i	38%*	i	i
CN1CCC=C(C(=O)N2c3ccccc3Sc3ccc(Cl)cc32)C1	i	i	i	-3.1	i	-5.4*	118%*	i	16%*	38%*	41%*	x
SMILES	TRPC4 act	TRPC4 inh	TRPC6 act	Kir21 inh	TRPC4 PAM	TRPC6 inh	HEK293 TRPC6 ctr	HEK293 MPD ctr 2	TRPC4/MOR mod	TRPC4/MOR inh 2	TRPC6 inh conf	TRPC6 act conf
COc1cc(CNn2c(C)n[nH]c2=S)cc(Cl)c1OCc1ccc(F)cc1	i	i	i	0.4	i	i	x	x	x	x	x	x
CCN1CCN(c2nc3c(C)cccn3c(=O)c2/C=C(\C#N)C(=O)NCCOC)CC1	i	i	i	-0.01	i	-5.5*	-278%*	i	-52%*	i	i	i
COc1ccc2nc(C)cc(Nc3ccc(N4CCOCC4)cc3)c2c1	i	i	i	0.1	i	i	x	x	x	x	x	x
CNCc1c(OCc2ccccc2F)ccc2ccccc12	i	i	i	-2.2	i	i	x	x	x	x	x	x
CN(C)CCCN1C(=O)c2cc3ccccc3cc2C1=O	i	i	i	-0.02	i	i	x	x	x	x	x	x
CCC(C(=O)NC1CCCCC1)n1c(SCc2cccc(C)c2)nc2ccncc21 (stereo unspecified)	i	i	i	0.09	i	i	x	x	x	x	x	x
